# Compound activity as filed in PubChem BioAssay.
# Most compounds without a hit are left out; they make up all but 2.1% or so of the library.
# CHRM5 PAM: potentiates acetylcholine response at human M5 receptor; P08912; CHO-K1 hM5, Fluo-8 calcium, ACh EC20 PAM; 0% = ACh EC20, 100% = ACh EC100; activation, % at 3 µM; 0.3% of 360,000 active;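 active = activation above the run cutoff, the mean activation of all test compounds plus 3 SD, cut at about 18% in these data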
# Target sequence (P08912 whole entry, looked up): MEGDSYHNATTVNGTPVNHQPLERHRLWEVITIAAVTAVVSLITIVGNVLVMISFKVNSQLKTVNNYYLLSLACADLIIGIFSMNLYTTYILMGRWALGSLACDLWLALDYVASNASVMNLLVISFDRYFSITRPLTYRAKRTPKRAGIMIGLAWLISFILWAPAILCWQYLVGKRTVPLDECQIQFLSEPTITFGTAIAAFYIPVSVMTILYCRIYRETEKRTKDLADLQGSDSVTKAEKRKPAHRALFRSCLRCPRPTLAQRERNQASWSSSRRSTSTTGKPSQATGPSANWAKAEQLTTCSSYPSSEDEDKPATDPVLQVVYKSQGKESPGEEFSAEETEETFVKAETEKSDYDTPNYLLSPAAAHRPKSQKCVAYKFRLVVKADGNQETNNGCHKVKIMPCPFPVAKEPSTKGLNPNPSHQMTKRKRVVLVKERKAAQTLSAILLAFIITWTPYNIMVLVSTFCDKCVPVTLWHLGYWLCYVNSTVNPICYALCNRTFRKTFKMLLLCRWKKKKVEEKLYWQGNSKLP
#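 system = human M5 receptor in CHO-K1 cells | compound = one concentration, 3 µM final (nominal) | schedule = Post-acetylcholine fluorescence recording 140 s | signal = Fluo-8 calcium dye fluorescence, kinetic read | benchmarks = low control EC20 acetylcholine (0%), high control EC100 acetylcholine (100%) | repeats = singlicate, one well per test compound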
# M1 PAM: human CHRM1 positive allosteric modulation; 0.088% of 360,000 active; activation, % at 3 µM; P11229; CHO-K1 hM1, Fluo-8 calcium fluorescence, ACh EC20; 0% = ACh EC20, 100% = maximal ACh; AID 588819; in the data active = activation above about 19%, passing the limit was not always enough
# CHRM1 agonist: activates human CHRM1 receptor; activation, % at 3 µM; AID 588814; 0.33% of 360,000 active; CHO-K1 hM1, Fluo-8 calcium fluorescence, agonist mode; 0% DMSO, 100% acetylcholine EC100; P11229;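 active = activation above the run's mean compound activation plus 3 SD, cut at about 16% in these data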;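 note: peak over basal fluorescence ratio within a 140 s kinetic read after compound addition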
# M5 ag: CHRM5 agonism in calcium assay. CHO-K1 hM5 cells, Fluo-8 calcium fluorescence; 0% DMSO wells, 100% maximal acetylcholine response. activation, % at 3 µM. 0.19% of 360,000 active;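 active = activation above the run's mean over test compounds plus 3 SD, cut at about 23% in these data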;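 note: signal is peak over basal fluorescence ratio across the kinetic read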
# CHRM5 antagonist: blocks acetylcholine activation of human M5 receptor | CHO-hM5 cells, Fluo-8 calcium fluorescence, ACh EC80 | inhibition, % at 3 µM | AID 624040 | 0.59% of 360,000 active | P08912;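 active = inhibition above a per-plate cutoff, the mean of that plate's test compounds plus 3 SD, cut at about 27% in these data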
# CHRM1 antagonist: human CHRM1 antagonism; 1.3% of 360,000 active; AID 588852; inhibition, % at 3 µM; CHO-K1 hM1, Fluo-8 calcium fluorescence, ACh EC80 antagonist; P11229;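 active = percent inhibition above its own plate's cutoff, namely the mean of that plate's compound wells plus 3 SD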;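 note: peak over basal fluorescence ratio during 140 s after agonist addition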
# Numbers stand for hits; i = inactive.
SMILES,CHRM5 PAM,M1 PAM,CHRM1 agonist,M5 ag,CHRM5 antagonist,CHRM1 antagonist
CCCNC(=O)Cn1c(=O)/c(=C/c2ccc(-c3ccc([N+](=O)[O-])cc3)o2)s/c1=C\C(=O)C(C)(C)C,i,i,74,123,53,65
CC(=O)N1CCc2c(sc(NC(=O)C3CCN(S(=O)(=O)c4cccs4)CC3)c2C(N)=O)C1,i,i,i,i,i,i
Cc1ccc(CNC(=O)C2CCCN2C(=O)Nc2cccc(Cl)c2)cc1 (configuration not stated),i,i,i,i,i,i
CN(C)CCCN(Cc1ccccc1)C(=S)Nc1ccc(SC(F)F)cc1,i,i,i,i,i,88
CC(=O)Nc1ccc(NC2=C/C(=N/S(=O)(=O)c3cccs3)c3ccccc3C2=O)cc1,i,i,i,i,28,i
COc1ccc(NS(=O)(=O)c2cc3c(cc2C)N(C)CCO3)cc1,i,i,i,i,i,31.7
CC1(C)CC1C(=O)Nc1ccc([N+](=O)[O-])cc1Br (configuration not stated),i,i,i,i,i,i
O=C1c2cccc3c(O)ccc(c23)C(=O)N1c1ccc(Cl)cc1,i,i,77.5,32.7,i,44.8
Cc1nc(Cl)c(C(=O)NCCC(C)C)c(C)c1[N+](=O)[O-],i,i,i,i,i,i
Cc1cccc(-c2nc(=S)c3c(o2)CCCC3)c1,i,i,i,i,i,i
O=C(Nc1cccc(C(=O)O)c1)/C(=C\c1ccco1)NC(=O)c1ccccc1Cl,i,i,i,i,i,i
C(=N\N=C\c1cccs1)/c1cccs1,i,i,i,i,i,i
CC(=O)Nc1sc2c(c1C(c1ccccn1)N1CCN(C)CC1)CCCC2 (configuration not stated),i,i,i,i,i,48
CCc1noc(C)c1C(=O)OCC(=O)NC(C)c1ccccc1 (configuration not stated),i,i,i,i,i,i
CCCCCC(O)(CCN1CCCCC1)c1ccc(OCC)cc1 (configuration not stated),i,i,i,i,i,99.1
COc1ccc(N(CC(=O)N2c3ccccc3CC2C)S(=O)(=O)c2c(C)nn(C)c2C)cc1 (configuration not stated),i,i,i,i,i,28
COc1ccc(C(=O)C2CCCN(C3Cc4ccccc4C3)C2)cc1OC (configuration not stated),i,i,i,i,i,90
Cc1c(C(=O)NCc2cccc([N+](=O)[O-])c2)sc(=O)n1Cc1ccccc1F,i,i,i,i,i,67
c1ccc(C(c2ccccc2)c2noc(CN3CCN(C4CCCC4)CC3)n2)cc1,i,i,i,i,i,60.0
COc1ccc(C(=O)c2sc3nc(C)cc(-c4cccs4)c3c2N)cc1,i,i,i,i,i,i
Cc1occc1C(=O)Nc1ccc(Br)cc1F,30,i,i,i,i,i
O=C(Nc1ccccc1-c1nc2ccccc2[nH]1)c1ccc(N2C(=O)CCC2=O)cc1,i,i,i,i,27.2,i
Cc1sc2ncn(CC(=O)N3CCOCC3)c(=O)c2c1-c1ccccc1,25.1,i,i,i,i,i
CCN(CC)CCNC1=NCCn2c1cc1cc(OC)ccc12,20,i,i,i,i,i
CCC1Sc2ccc(S(=O)(=O)Nc3ccc(OC)c(OC)c3)cc2NC1=O (configuration not stated),i,i,i,i,31,i
SMILES,CHRM5 PAM,M1 PAM,CHRM1 agonist,M5 ag,CHRM5 antagonist,CHRM1 antagonist
c1ccc(Cc2noc(CN3CCCC(CN4CCOCC4)C3)n2)cc1 (configuration not stated),i,i,i,i,i,i
c1ccc(CN2CCCC3(CCCN(Cc4nc(COc5ccccc5)no4)C3)C2)cc1 (configuration not stated),i,i,i,i,i,60.1
N#C/C(=N\Nc1ccccc1)C(N)=S,i,i,i,i,i,i
COc1ccccc1OC(=O)CCN1c2ccccc2Sc2ccccc21,i,i,i,i,i,i
CCOC(=O)C1=CCC2C(=O)N(C3CCCCC3)C(=O)C12 (configuration not stated),i,i,i,i,i,i
CN(CCc1cn[nH]c1)Cc1nc(C(c2ccccc2)c2ccccc2)no1,i,i,i,i,i,i
CCC(C)(C(=O)Nc1ccc(OC)cc1)N(C)C(=O)Cn1nnnc1N (configuration not stated),19,i,i,i,i,i
Cc1ccc(C(=O)c2c(C)oc3c2C(=O)C(=O)c2ccccc2-3)cc1,i,i,i,i,i,i
COc1ccc(-c2nnn(Cc3ccccc3)n2)cc1OC,i,i,i,i,i,i
CCC1CCCCN1C(=S)NC(=O)c1cc(S(=O)(=O)N2CCOCC2)ccc1C (configuration not stated),i,i,i,i,i,i
COc1ccc(C(=O)C(C)[n+]2ccc(C)c3ccccc32)cc1[N+](=O)[O-] (configuration not stated),i,i,i,i,i,43.4
O=C(CCCOC(=O)c1cccnc1Cl)c1ccc(Br)cc1,i,i,i,i,i,i
CCN(CC)c1ccc(C=NNc2ccc([N+](=O)[O-])cn2)cc1,i,i,i,35.3,36.9,i
CCOC(=O)c1sc(NNC(=O)c2ccc(F)cc2)nc1C,25,i,i,i,i,i
O=C(O)c1nc(N2CCCCC2)ncc1Cl,i,i,i,i,i,i
CC(C)[C@@H](C(=O)NCC1CCC(C(=O)O)CC1)n1nnc2ccccc2c1=O (some centres not stated),i,i,i,i,i,i
CCN(CC)S(=O)(=O)c1ccc(NC(=O)Nc2cccc(C(F)(F)F)c2)cc1,i,i,i,i,30,30
O=C(/C(=C/c1ccc(Cl)cc1)c1nc2ccccc2[nH]1)c1ccccc1,i,i,i,i,i,94
CCOc1ccc(S(=O)(=O)NCc2ccncc2)cc1,i,i,i,i,i,i
COc1ccc(CN(CCN)C2CC(C)N(C)CC2C)cc1 (configuration not stated),i,i,i,i,i,i
CCN(CC)CCC#CC(O)(c1ccccc1)C1CCCCC1 (configuration not stated),i,i,i,i,98,99
C#CCn1c(=NC(=O)c2ccco2)sc2cccc(Cl)c21,i,i,i,i,i,i
COc1ccc(C(=O)C2CCCN(Cc3ccc(C#CCCO)cc3)C2)cc1F (configuration not stated),i,i,i,i,i,58
Cc1cc(/C=N/n2cnnc2)c(C)n1-c1ccc(OCc2ccc(Cl)cc2Cl)cc1,i,i,i,i,36.5,i
N=c1c2c(n(Cc3ccc(Br)cc3)c3c1CCC3)CCCC2,i,i,i,i,i,26
